High-throughput results deposited in PubChem by several laboratories.
Sampled rows, rich in hits. Any-hit rate of the full collection: about 1.1%.
Calpain2 inh – inhibitors of pig calpain II, primary screen, biochemical, fluorogenic peptide substrate, 1536-well. purified calpain II, 30 min. inhibition, % at 16 µM. hit rate 0.37% among 220,000;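 active means inhibition above about 50%, limit read from the data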
Furin inhibitor – human furin inhibitors, primary screen, biochemical, fluorescence intensity. purified furin, fluorogenic substrate cleavage. AID 463115, 2010. hit rate 0.061% among 220,000. P09958. inhibition, % at 20 µM or 30 µM; in the data active means inhibition above about 25%
Target sequence (P09958 108-714 limits assumed): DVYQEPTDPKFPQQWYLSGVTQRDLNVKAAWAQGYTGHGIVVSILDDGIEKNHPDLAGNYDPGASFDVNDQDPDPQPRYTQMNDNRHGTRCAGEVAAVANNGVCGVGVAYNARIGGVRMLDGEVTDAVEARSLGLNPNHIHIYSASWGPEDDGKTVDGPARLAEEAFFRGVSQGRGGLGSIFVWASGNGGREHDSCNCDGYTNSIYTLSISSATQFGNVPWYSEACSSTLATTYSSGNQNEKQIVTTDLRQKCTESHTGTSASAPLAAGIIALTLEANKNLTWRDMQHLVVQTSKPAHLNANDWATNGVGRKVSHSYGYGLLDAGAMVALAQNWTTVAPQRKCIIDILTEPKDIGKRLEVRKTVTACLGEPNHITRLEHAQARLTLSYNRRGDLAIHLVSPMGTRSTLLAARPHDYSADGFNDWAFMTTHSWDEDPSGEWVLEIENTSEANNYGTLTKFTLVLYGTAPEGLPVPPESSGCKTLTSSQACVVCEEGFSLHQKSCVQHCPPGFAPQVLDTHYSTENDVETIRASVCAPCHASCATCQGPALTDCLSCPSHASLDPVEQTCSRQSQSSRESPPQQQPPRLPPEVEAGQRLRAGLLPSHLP
RBBP9 inhibitor – human RBBP9 inhibitors, primary screen, biochemical, fluorescence polarization, FP-Rh probe, HTS; AID 1515, 2009; recombinant RBBP9; hit rate 0.2% among 220,000; inhibition, % at 7.94 µM;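 active means inhibition above the campaign mean of all tested compounds plus 3 SD, cut at about 14% in these data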;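 further: plate controls were DMSO wells with RBBP9 for no effect and wells lacking RBBP9 protein for full effect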
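system = RBBP9 protein | input = RBBP9 at 2.5 µM in dispensed solution, before mixing | measured by = fluorescence polarization (mP), excitation 525 nm, emission 598 nm | incubation = enzyme-compound preincubation 30 min, then probe labeling 45 min, 25 °C | buffer or medium = Tris-NaCl-Pluronic buffer, pH 8.0 | compound = single dose 7.94 µM | also added = FP-Rh probe, 375 nM dispensing solution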
NCF1 inh – p47phox/p22phox peptide binding inhibitors, primary screen, biochemical, uHTS, NADPH oxidase regulatory subunit | Neutrophil cytosol factor 1 (Homo sapiens), P14598 | fluorescence polarization, 2 h | inhibition, % at 24.7 µM | hit rate 0.53% among 220,000;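 active means inhibition above about 30%, limit read from the data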;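 further: 0% = p47phox with labelled peptide and 100% = labelled peptide alone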
An asterisk follows results filed as active; i = inactive; . = no result shown; + = active, no number.

SMILES | Calpain2 inh | Furin inhibitor | RBBP9 inhibitor | NCF1 inh
Cc1cc([N+](=O)[O-])nn1CC(=O)NCc1nc2ccccc2[nH]1 | -21.0 | -15.1 | -2.0 | 41.2*
CCOC(=O)c1c(-n2cccc2)sc2c1CCCC2=O | 11.7 | -5.5 | -7.3 | -15.8
CCOc1cc(C)c(S(=O)(=O)Nc2ccc(Cl)cn2)cc1C | -30.3 | -13.9 | -2.5 | 1.2
CCOC(=O)N1CCC(NC(=O)c2ccc3nc4ccccc4c(=O)n3c2)CC1 | i | -21.4 | -9.6 | 39.4*
O=C1CC(c2ccccc2)Cc2nc(N3CCc4ccccc4C3)ncc21 (stereo not drawn) | 54.5* | -1.5 | -4.3 | -16.3
CN1C(=S)N(c2cccnc2)C(=O)/C1=C\c1ccc(N(C)C)cc1 | -0.4 | -19.5 | -9.6 | 85.8*
CCSS(=O)(=O)c1cccc2cccnc12 | -7.3 | -13.5 | -1.5 | 51.9*
COc1ccc(OC)c(Nc2nc(=O)c3cccnc3s2)c1 | 40.0 | -11.6 | 4.7 | 60.2*
CCOC(=O)C1CCCN(S(=O)(=O)c2cccs2)C1 (stereo not drawn) | 56.8* | -9.8 | -4.0 | -9.6
C/C(=N\OCC(=O)Nn1c(=O)[nH]c2ccccc2c1=O)c1cccs1 | -25.6 | -29.3 | -0.7 | 173.9*
O=C(Nc1ccccc1-c1nc2ccccc2[nH]1)c1sc2ccccc2c1Cl | -13.3 | -8.6 | -1.4 | -70.9
O=C(c1ccco1)N1N=C(c2cccs2)CC1c1ccco1 (stereo not drawn) | 16.6 | -8.7 | -12.6 | -0.1
COc1ccc2[nH]c(=O)c(CN(C(=O)c3cccnc3)c3ccc(C)cc3C)cc2c1 | -41.4 | -26.6 | -1.0 | -12.2
CCc1cc(C(c2ccccn2)N2CCN(C)CC2)c(NC(=O)c2ccccc2)s1 (stereo not drawn) | -5.2 | 25.1* | -0.1 | -8.9
O=C1OCC=C1NNC(=O)c1cccnc1 | 20.7 | -25.7 | -7.0 | +
O=C1NC(=Nc2ccccc2)S/C1=C/c1cccs1 | 106.1* | -4.5 | -18.4 | -14.7
O=S(=O)(Nc1nc(-c2sccc2Cl)cs1)c1cc(Cl)ccc1Cl | 54.1* | -19.0 | 0.3 | -79.8
NC(=O)NNC1=Nc2cccc3cccc1c23 | 25.7 | 3.1 | -6.7 | -0.4
O=[N+]([O-])c1ccc(Oc2cccc(F)c2)c2ccncc12 | 51.2* | -13.8 | -2.3 | -1.5
COc1ccc(CNC(=O)c2c(O)c3cccc4c3n(c2=O)CCC4)cc1 | 19.1 | -13.7 | -0.7 | -1.6
COc1ccc(S(=O)(=O)N(C(=O)C(C)C)c2ccc3oc(=O)sc3c2)cc1 | 5.9 | -17.8 | -3.4 | -13.1
O=C(N=Nc1c(O)n(Cc2ccccc2)c2ccccc12)c1ccc(O)cc1 | -18.1 | -7.8 | -14.4 | -2.6
COc1cc(NS(=O)(=O)c2ccc(NC(=S)NC(=O)c3sc4ccccc4c3Cl)cc2)ncn1 | 57.5* | -14.0 | -3.0 | 8.6
COc1ccc(Cl)cc1C(=O)Nc1cccc(-c2ccc3nncn3n2)c1 | 29.8 | -21.0 | -5.3 | 33.4*
CCOc1ccc(NC(=O)c2ccco2)cc1 | 5.3 | -11.7 | 4.3 | -9.3
SMILES | Calpain2 inh | Furin inhibitor | RBBP9 inhibitor | NCF1 inh
COc1ccccc1C(=O)C1Nc2ccccc2-c2nnc(SC)nc2O1 (stereo not drawn) | -9.8 | -29.2 | 1.1 | -1.1
CCOC(=O)c1cc(C)sc1/N=C/C1C(=O)CC(C)(C)CC1=O | 27.5 | 25.9* | 0.9 | -9.3
C=CCNC(=O)NC(=O)COC(=O)CNS(=O)(=O)c1ccc(F)c(F)c1F | -11.7 | -25.1 | 11.1 | -2.8
O=C(C1=C[C@@H](c2ccc(Br)cc2)C[C@@H](OCCCCO)O1)N1CCN(Cc2ccccc2)CC1 | -12.3 | -5.5 | -3.3 | .
O=c1c2ccccc2nc(CSc2nnnn2-c2ccccc2)n1-c1ccccc1Cl | 9.3 | -19.6 | 4.2 | 40.5*
O=C(c1cccc(COc2ccc(Cl)cc2Cl)c1)N1CCN(c2ccccn2)CC1 | 69.7* | -13.3 | -8.3 | 5.4
O=C(Nc1ccc(Cl)cc1)NC1CCCCC1Cc1ccco1 (stereo not drawn) | 52.9* | -23.0 | -10.5 | -17.2
Cc1ccc(N(C(=O)CS(=O)CC(=O)Nc2ccc(F)cc2)C(C(=O)NC2CCCCC2)c2ccco2)cc1 (stereo not drawn) | 19.9 | -20.6 | -7.6 | 10.2
Cn1c(=O)n(C)c2cc([N+](=O)[O-])c(N3CCN(CCO)CC3)cc21 | 66.4* | -20.0 | 4.1 | .
CSc1nc(C)c(C(=O)C[n+]2ccc(C)cc2)cc1C#N | -17.8 | -34.0 | 9.7 | -10.5
Cn1c(NCc2ccccc2)nc2c1c(=O)n(Cc1ccc(Br)cc1)c(=O)n2C | 77.5* | -21.2 | -2.8 | 1.2
COc1cc(-c2nnc(-c3ccccc3)o2)cc(OC)c1OC | -57.1 | -17.7 | 1.2 | 32.1*
Cc1ccc(-c2nc3cccnc3s2)cc1NC(=O)C1c2ccccc2Oc2ccccc21 | -63.3 | -5.7 | -8.8 | 33.3*
CC1=NNC(=O)C1C(c1cccc(O)c1)C(C#N)C#N (stereo not drawn) | 18.0 | -22.0 | 11.4 | 14.4
CN1CCS/C1=C\C=C1/SC(=S)N(CC(=O)O)C1=O | 63.6* | 13.0 | 0.4 | -72.6
Cn1c(N)c(C(=O)COC(=O)c2ncc(Cl)c(Cl)c2Cl)c(=O)n(C)c1=O | 61.9* | -27.9 | -1.7 | -3.8
CC1CCN(CCOc2ccc(OCc3ccccc3)cc2)CC1 | 0.1 | -10.0 | -5.9 | -34.8
O=C(NC1CCCC1)C1CCCN1S(=O)(=O)c1cccc2cccnc12 (stereo not drawn) | -18.8 | -34.1 | -7.6 | -10.2
Cc1ccc(-c2nnc(N3CCCCC3)c3ccccc23)cc1 | 22.2 | -11.6 | -3.2 | -14.8
CCOC(=O)C1=C(COc2ccc(C)cc2)NC(=O)NC1c1cc(C)ccc1C (stereo not drawn) | 6.7 | -16.9 | -6.0 | +
COc1ccc(C(=O)Nc2cc(OC)c(NC(=O)c3ccco3)cc2OC)cc1 | -219.7 | -10.7 | -6.0 | 63.4*
Cc1ccc(C2CC(c3cccs3)=NN2C(=O)c2ccco2)o1 (stereo not drawn) | 51.4* | -8.1 | 3.3 | 0.0
CC(C)(C)c1ccc(OCC(=O)N/N=C/c2ccc(N3CCOCC3)cc2)cc1 | -99.0 | -21.8 | -10.5 | 5.4
N#CC1=C(N)NC(SCc2ccc(Br)cc2)=C(C#N)C12CCCCC2 | 23.7 | 30.6* | -1.5 | -38.3
C=C(C)CNC(=S)N/N=C/c1c(F)cccc1F | 57.0* | -20.7 | 0.2 | -10.3
SMILES | Calpain2 inh | Furin inhibitor | RBBP9 inhibitor | NCF1 inh
COCCNC(=S)N1CCc2cc(OC)c(OC)cc2C1COc1ccc(C(C)C)cc1 (stereo not drawn) | -26.0 | -2.2 | -6.6 | 1.2
CC(C)Cn1c(N)c(C(=O)COC(=O)CCc2nc3ccccc3s2)c(=O)n(C)c1=O | 37.6 | -19.6 | -6.2 | 4.9
Cc1ccccc1N1C(=O)c2sc3nc4c(c(=O)n3c2C1=O)CCC4 | -49.6 | 0.0 | 1.9 | 68.6*
O=C(O)CCS(=O)(=O)c1cccc2cccnc12 | -32.4 | -17.0 | -0.8 | 1.0
O=C(Nc1ccc(C(=O)N2CCCC2)cc1)Nc1ccc(Cl)cc1Cl | 0.7 | -13.8 | -5.9 | 0.6
CN(C)C(CNC(C(=O)Nc1ccc([N+](=O)[O-])cc1Br)c1ccccc1)c1ccccc1 (stereo not drawn) | 53.0* | -12.6 | -3.4 | 1.2
Cc1cccc(-n2c(=S)[nH]c3sc4c(c3c2=O)CCc2ccccc2-4)c1 | -6.7 | -21.9 | 2.0 | -6.5
Cc1cccc(-c2nc3c(c(=O)c4ccccc4n3C)c(=O)n2-c2ccccc2)c1 | 13.5 | -9.8 | 6.2 | -15.7
CC(=O)c1c(N2CCN(c3ccccn3)CC2)nc(=S)n(-c2ccccc2)c1C | -1.6 | -3.4 | -6.3 | -8.6
